ChEMBL document CHEMBL1833805, “Histone deacetylase inhibitors from Burkholderia thailandensis” (2011)
Calls of active or inactive are those of the source. No cut-off for these calls is given here.

Experiments:
UACC-62 = assay: Antitumor activity against human UACC62 cells implanted subcutaneously in mouse assessed as inhibition of tumor cell growth at 1.6 to 2.4 mg/kg, ip administered on day 1 to 4 measured on day 5 by hollow fiber assay; assay type: functional
Procedure, shortened: (§1)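 Human tumour cell lines from a standard 12-line panel encapsulated in polyvinylidene fluoride hollow fibres (500,000 Da exclusion), implanted intraperitoneally or subcutaneously in mice; drug given IP at 2.4 and 1.6 mg/kg/dose on days 1–4; fibres retrieved and viable cell mass determined day 5; T/C versus vehicle-only injected controls.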

NCI-H522 = assay: Antitumor activity against human NCI-H522 cells implanted subcutaneously in mouse assessed as inhibition of tumor cell growth at 1.6 to 2.4 mg/kg, ip administered on day 1 to 4 measured on day 5 by hollow fiber assay; assay type: functional; procedure, shortened: as §1
COLO 205 [1] = assay: Ratio of FK228 LC50 to compound LC50 for human COLO205 cells; assay type: functional
CAKI-1 [2] = assay: Ratio of FK228 TGI to compound TGI for human Caki1 cells; assay type: functional
MDA-MB-468 [3] = assay: Cytotoxicity against human MDA-MB-468 cells after 6 days by MTT assay; assay type: functional; conditions: MDA-MB-468, 144 h
UACC-257 [4] = assay: Cytotoxicity against human UACC257 cells after 6 days by MTT assay; assay type: functional; conditions: UACC-257, 144 h
UO-31 [5] = assay: Ratio of FK228 TGI to compound TGI for human UO31 cells; assay type: functional
ACHN [6] = assay: Cytotoxicity against human ACHN cells after 6 days by MTT assay; assay type: functional; conditions: 144 h
OVCAR-5 = assay: Antitumor activity against human OVCAR5 cells implanted subcutaneously in mouse assessed as inhibition of tumor cell growth at 1.6 to 2.4 mg/kg, ip administered on day 1 to 4 measured on day 5 by hollow fiber assay; assay type: functional; procedure, shortened: as §1
CAKI-1 [7] = assay: Cytotoxicity against human Caki1 cells after 6 days by MTT assay; assay type: functional; conditions: CAKI-1, 144 h
[8] = target: Histone deacetylase 8 (Homo sapiens) (UniProt Q9BY41); assay: Inhibition of human HDAC8 assessed as deacetylated substrate level using RHKKAc as substrate by fluorometric analysis
Procedure, shortened: (§2)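 Recombinant human HDAC1 or HDAC8 with fluorogenic p53 379–382 peptide RHKKAc as substrate. Compound tested at 10 doses in duplicate, 3-fold serial dilution from 20 µM. Substrate incubated with compound, then the mixture was digested with a developing mixture. Fluorescence read at 360 nm excitation / 460 nm emission, proportional to deacetylated substrate.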

SN12C [9] = assay: Cytotoxicity against human SN12C cells after 6 days by MTT assay; assay type: functional; conditions: 144 h
RXF 393 [10] = assay: Ratio of FK228 LC50 to compound LC50 for human RXF393 cells; assay type: functional
UO-31 [11] = assay: Cytotoxicity against human UO31 cells after 6 days by MTT assay; assay type: functional; conditions: UO-31, 144 h
[12] = target: Histone deacetylase 1 (Homo sapiens) (UniProt Q13547); assay: Inhibition of human HDAC1 assessed as deacetylated substrate level using RHKKAc as substrate by fluorometric analysis; procedure, shortened: as §2
U-251 [13] = assay: Ratio of FK228 LC50 to compound LC50 for human U251 cells; assay type: functional
A498 [14] = assay: Cytotoxicity against human A498 cells after 6 days by MTT assay; assay type: functional; conditions: A498, 144 h
[15] = Antitumor activity against human […] cells implanted subcutaneously in mouse assessed as inhibition of tumor cell growth at 1.6 to 2.4 mg/kg, ip administered on day 1 to 4 measured on day 5 by hollow fiber assay; assay type: functional; procedure, shortened: as §1
A498 [16] = assay: Ratio of FK228 TGI to compound TGI for human A498 cells; assay type: functional
MDA-MB-231 [17] = assay: Ratio of FK228 TGI to compound TGI for human MDA-MB-231 cells; assay type: functional
ACHN [18] = assay: Ratio of FK228 TGI to compound TGI for human ACHN cells; assay type: functional
SF-295 [19] = assay: Antitumor activity against human SF295 cells implanted subcutaneously in mouse assessed as inhibition of tumor cell growth at 1.6 to 2.4 mg/kg, ip administered on day 1 to 4 measured on day 5 by hollow fiber assay; assay type: functional; procedure, shortened: as §1
MDA-MB-231 [20] = assay: Cytotoxicity against human MDA-MB-231 cells after 6 days by MTT assay; assay type: functional; conditions: MDA-MB-231, 144 h
SN12C [21] = assay: Ratio of FK228 TGI to compound TGI for human SN12C cells; assay type: functional
SF-295 [22] = assay: Ratio of FK228 TGI to compound TGI for human SF295 cells; assay type: functional
NCI-H322M [23] = assay: Cytotoxicity against human NCI-H322M cells after 6 days by MTT assay; assay type: functional; conditions: 144 h
U-251 [24] = assay: Cytotoxicity against human U251 cells after 6 days by MTT assay; assay type: functional; conditions: U-251, 144 h
COLO 205 [25] = assay: Ratio of FK228 TGI to compound TGI for human COLO205 cells; assay type: functional
MDA-MB-435 = assay: Antitumor activity against human MDA-MB-435 cells implanted subcutaneously in mouse assessed as inhibition of tumor cell growth at 1.6 to 2.4 mg/kg, ip administered on day 1 to 4 measured on day 5 by hollow fiber assay; assay type: functional; procedure, shortened: as §1
[26] = target: Histone deacetylase 4 (Homo sapiens) (UniProt P56524); assay: Inhibition of human HDAC4 assessed as deacetylated substrate level using RHKAcKAc as substrate by fluorometric analysis
Procedure, shortened: as §2, with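 “HDAC4” for “HDAC1 or HDAC8”, “RHKAcKAc” for “RHKKAc”, “Two steps: incubation” for “Substrate incubated”, “substrate,” for “compound,”, “digestion” for “the mixture was digested”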

SF-295 [27] = assay: Cytotoxicity against human SF295 cells after 6 days by MTT assay; assay type: functional; conditions: SF-295, 144 h
LOX IMVI = assay: Antitumor activity against human LOXIMVI cells implanted subcutaneously in mouse assessed as inhibition of tumor cell growth at 1.6 to 2.4 mg/kg, ip administered on day 1 to 4 measured on day 5 by hollow fiber assay; assay type: functional; procedure, shortened: as §1
SW-620 = assay: Antitumor activity against human SW620 cells implanted subcutaneously in mouse assessed as inhibition of tumor cell growth at 1.6 to 2.4 mg/kg, ip administered on day 1 to 4 measured on day 5 by hollow fiber assay; assay type: functional; procedure, shortened: as §1
COLO 205 [28] = assay: Cytotoxicity against human COLO205 cells after 6 days by MTT assay; assay type: functional; conditions: COLO 205, 144 h
UACC-257 [29] = assay: Ratio of FK228 TGI to compound TGI for human UACC257 cells; assay type: functional
U-251 [30] = assay: Ratio of FK228 TGI to compound TGI for human U251 cells; assay type: functional
MDA-MB-468 [31] = assay: Ratio of FK228 TGI to compound TGI for human MDA-MB-468 cells; assay type: functional
A498 [32] = assay: Ratio of FK228 LC50 to compound LC50 for human A498 cells; assay type: functional
NCI-H23 = assay: Antitumor activity against human NCI-H23 cells implanted subcutaneously in mouse assessed as inhibition of tumor cell growth at 1.6 to 2.4 mg/kg, ip administered on day 1 to 4 measured on day 5 by hollow fiber assay; assay type: functional; procedure, shortened: as §1
NCI-H322M [33] = assay: Ratio of FK228 TGI to compound TGI for human NCI-H322M cells; assay type: functional
COLO 205 [34] = assay: Antitumor activity against human COLO205 cells implanted subcutaneously in mouse assessed as inhibition of tumor cell growth at 1.6 to 2.4 mg/kg, ip administered on day 1 to 4 measured on day 5 by hollow fiber assay; assay type: functional; procedure, shortened: as §1
MDA-MB-231 [35] = assay: Antitumor activity against human MDA-MB-231 cells implanted subcutaneously in mouse assessed as inhibition of tumor cell growth at 1.6 to 2.4 mg/kg, ip administered on day 1 to 4 measured on day 5 by hollow fiber assay; assay type: functional; procedure, shortened: as §1
U-251 [36] = assay: Antitumor activity against human U251 cells implanted subcutaneously in mouse assessed as inhibition of tumor cell growth at 1.6 to 2.4 mg/kg, ip administered on day 1 to 4 measured on day 5 by hollow fiber assay; assay type: functional; procedure, shortened: as §1
RXF 393 [37] = assay: Cytotoxicity against human RXF393 cells after 6 days by MTT assay; assay type: functional; conditions: RXF 393, 144 h
RXF 393 [38] = assay: Ratio of FK228 TGI to compound TGI for human RXF393 cells; assay type: functional
NCI = assay: Cytotoxicity against human NCI60 cells after 6 days by MTT assay; assay type: functional; conditions: 144 h
[39] = read-out: LC50 (the source's name)

Sequence of Histone deacetylase 8 (Homo sapiens) (Q9BY41 whole entry): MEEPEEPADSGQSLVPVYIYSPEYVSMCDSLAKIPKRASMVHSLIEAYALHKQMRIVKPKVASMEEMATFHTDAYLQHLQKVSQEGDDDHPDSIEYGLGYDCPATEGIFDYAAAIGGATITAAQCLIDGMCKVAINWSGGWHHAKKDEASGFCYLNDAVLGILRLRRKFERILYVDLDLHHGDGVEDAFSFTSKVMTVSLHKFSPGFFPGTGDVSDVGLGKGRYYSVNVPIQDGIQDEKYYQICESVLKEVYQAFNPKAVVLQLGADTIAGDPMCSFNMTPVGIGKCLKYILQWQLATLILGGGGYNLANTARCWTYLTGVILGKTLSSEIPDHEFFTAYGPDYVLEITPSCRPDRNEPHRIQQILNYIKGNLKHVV
Sequence of Histone deacetylase 1 (Homo sapiens) (Q13547 whole entry): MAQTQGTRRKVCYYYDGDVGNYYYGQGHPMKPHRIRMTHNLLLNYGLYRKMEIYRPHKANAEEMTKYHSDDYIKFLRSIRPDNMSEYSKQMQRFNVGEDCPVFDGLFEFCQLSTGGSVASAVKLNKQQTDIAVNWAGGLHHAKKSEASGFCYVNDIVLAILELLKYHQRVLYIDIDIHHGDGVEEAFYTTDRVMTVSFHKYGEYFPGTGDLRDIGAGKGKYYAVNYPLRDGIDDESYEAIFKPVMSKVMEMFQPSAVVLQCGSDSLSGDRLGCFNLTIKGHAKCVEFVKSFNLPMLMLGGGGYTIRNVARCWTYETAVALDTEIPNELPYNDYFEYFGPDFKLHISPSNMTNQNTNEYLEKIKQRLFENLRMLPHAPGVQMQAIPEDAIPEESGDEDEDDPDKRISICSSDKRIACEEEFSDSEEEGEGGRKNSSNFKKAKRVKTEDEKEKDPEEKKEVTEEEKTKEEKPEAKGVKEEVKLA
Sequence of Histone deacetylase 4 (Homo sapiens) (P56524 whole entry): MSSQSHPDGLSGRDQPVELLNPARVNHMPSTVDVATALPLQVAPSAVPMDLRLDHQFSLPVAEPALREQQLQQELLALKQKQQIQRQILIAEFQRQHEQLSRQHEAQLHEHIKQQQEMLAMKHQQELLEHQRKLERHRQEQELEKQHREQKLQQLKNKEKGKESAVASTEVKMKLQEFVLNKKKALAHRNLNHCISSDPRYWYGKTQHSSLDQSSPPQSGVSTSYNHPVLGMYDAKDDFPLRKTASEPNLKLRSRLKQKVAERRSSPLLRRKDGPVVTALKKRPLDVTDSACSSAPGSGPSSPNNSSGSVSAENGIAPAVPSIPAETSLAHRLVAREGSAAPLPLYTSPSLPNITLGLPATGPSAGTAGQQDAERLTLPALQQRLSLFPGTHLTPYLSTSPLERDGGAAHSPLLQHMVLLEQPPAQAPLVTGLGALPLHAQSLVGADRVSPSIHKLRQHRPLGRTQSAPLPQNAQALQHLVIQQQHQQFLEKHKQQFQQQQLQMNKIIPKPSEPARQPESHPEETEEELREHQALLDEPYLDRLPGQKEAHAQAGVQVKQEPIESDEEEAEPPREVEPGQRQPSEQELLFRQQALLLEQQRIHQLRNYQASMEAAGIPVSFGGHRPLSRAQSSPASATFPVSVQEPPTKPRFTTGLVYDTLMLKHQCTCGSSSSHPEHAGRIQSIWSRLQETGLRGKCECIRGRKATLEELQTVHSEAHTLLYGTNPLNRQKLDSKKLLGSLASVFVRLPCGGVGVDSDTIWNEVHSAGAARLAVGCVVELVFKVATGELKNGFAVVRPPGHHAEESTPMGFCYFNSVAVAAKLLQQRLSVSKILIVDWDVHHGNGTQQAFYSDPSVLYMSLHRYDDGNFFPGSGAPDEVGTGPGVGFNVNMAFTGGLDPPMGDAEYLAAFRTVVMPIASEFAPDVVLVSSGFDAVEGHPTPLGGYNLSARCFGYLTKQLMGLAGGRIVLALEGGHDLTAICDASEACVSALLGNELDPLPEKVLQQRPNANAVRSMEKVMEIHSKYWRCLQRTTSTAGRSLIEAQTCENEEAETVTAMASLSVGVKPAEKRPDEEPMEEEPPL

Compound: CC[C@H](C)[C@H]1NC(=O)[C@H]2CSSCC/C=C/[C@H](CC(=O)N[C@H](CC[S+](C)[O-])C(=O)N2)OC(=O)C[C@@H]1O (stereo partly specified) [SPIRUCHOSTATIN C]
- T/C (UACC-62): >50%
- T/C (NCI-H522): >50%
- Ratio (COLO 205 [1]): 6
- Ratio (CAKI-1 [2]): 2.1
- TGI (MDA-MB-468 [3]): 23 nM
- TGI (UACC-257 [4]): 33 nM
- Ratio (UO-31 [5]): 4.9
- TGI (ACHN [6]): 180 nM
- T/C (OVCAR-5): >50%
- TGI (CAKI-1 [7]): 880 nM
- inhibition [8]: Active
- TGI (SN12C [9]): 160 nM
- Ratio (RXF 393 [10]): 1.8
- TGI (UO-31 [11]): 320 nM
- inhibition [12]: Active
- Ratio (U-251 [13]): 3.6
- TGI (A498 [14]): 12 nM
- CC50 (A498 [14]; [39]): 55 nM
- T/C [15]: >50%
- Ratio (A498 [16]): 2.4
- Ratio (MDA-MB-231 [17]): 2.4
- Ratio (ACHN [18]): 4
- T/C (SF-295 [19]): >50%
- TGI (MDA-MB-231 [20]): 150 nM
- Ratio (SN12C [21]): 2.1
- Ratio (SF-295 [22]): 2.3
- TGI (NCI-H322M [23]): 100 nM
- TGI (U-251 [24]): 12 nM
- CC50 (U-251 [24]; [39]): 37 nM
- Ratio (COLO 205 [25]): 3.8
- T/C (MDA-MB-435): >50%
- inhibition [26]: Active
- TGI (SF-295 [27]): 110 nM
- T/C (LOX IMVI): >50%
- T/C (SW-620): >50%
- TGI (COLO 205 [28]): 8 nM
- CC50 (COLO 205 [28]; [39]): 15 nM
- Ratio (UACC-257 [29]): 2.9
- Ratio (U-251 [30]): 2.7
- Ratio (MDA-MB-468 [31]): 3.9
- Ratio (A498 [32]): 3.6
- T/C (NCI-H23): >50%
- Ratio (NCI-H322M [33]): 2.3
- T/C (COLO 205 [34]): >50%
- T/C (MDA-MB-231 [35]): >50%
- T/C (U-251 [36]): >50%
- TGI (RXF 393 [37]): 16 nM
- CC50 (RXF 393 [37]; [39]): 170 nM
- Ratio (RXF 393 [38]): 3.8
- TGI (NCI): 830 nM
- CC50 (NCI; [39]): 7700 nM
